Measurements from different studies.
Compare with care: the assays were run in different laboratories.
INSR: Insulin receptor (INSR, Homo sapiens, UniProt P06213)
KCNA1: Potassium voltage-gated channel subfamily A member 1 (KCNA1, Homo sapiens, UniProt Q09470)

COc1cc(-c2cncc3c2CN(C)Cc2cc(N4CCNCC4)ccc2-3)cc(OC)c1OC
remaining activity (INSR; enzyme activity, inhibitor; 1 µM): 107%

Cc1cc([C@@H](C)Nc2ccccc2C(=O)O)c2nc(N3CCC(F)(F)CC3)c(C#N)c(=O)n2c1
remaining binding (INSR; binding, competition with immobilised ligand; 1 µM): 100%

CNc1ncc2c(/C=C/C(=O)N3CCC(OC)CC3)nn(Cc3cccc(C(F)(F)F)c3)c2n1
remaining activity (Serine/threonine-protein kinase 38-like (STK38L, Homo sapiens, UniProt Q9Y2H1); enzyme activity, inhibitor, radiometric; 1 µM): 90%

O=C(O)CNc1cccc(CN(Cc2ccc(-n3cccn3)cc2)S(=O)(=O)c2cccnc2)n1
inhibition (Prostaglandin E2 receptor EP2 subtype (PTGER2, Homo sapiens, UniProt P43116); ligand displacement, radioligand; 10 µM): 95%

CNCCCC12CCC(c3ccccc31)c1ccccc12
inhibition (KCNA1; ion current, inhibitor, patch clamp; 30 µM): 50.2%

COc1ccc(S(=O)(=O)N(CC(=O)NO)CC(C)C)cc1
inhibition (Collagenase 3 (MMP13, Homo sapiens, UniProt P45452); enzyme activity, inhibitor; 0.5 µM): 51.2%

CC(=O)c1c(C)c2cnc(Nc3ccc(N4CCNCC4)cn3)nc2n(C2CCCC2)c1=O
activity vs control (Cyclin-dependent kinase 3 (CDK3, Homo sapiens, UniProt Q00526); enzyme activity, inhibitor, ADP detection; 1 µM): 90%

Nc1c(Br)cc(Br)cc1CN[C@H]1CC[C@H](O)CC1
inhibition (KCNA1; ion current, inhibitor, patch clamp; 30 µM): 16.8%

CC[C@H](C)[C@H](NC(=O)[C@H](CCC(N)=O)NC(=O)[C@H](CCCNC(=N)N)NC(=O)[C@H](CO)NC(=O)[C@H](Cc1c[nH]cn1)NC(=O)[C@@H]1CCCN1C(=O)[C@H](C)NC(=O)[C@H](CO)NC(=O)[C@H](CC(C)C)NC(=O)CNC(=O)[C@@H]1CCCN1C(=O)[C@H](CCC(N)=O)NC(=O)[C@H](CCC(N)=O)NC(=O)[C@H](CCCNC(=N)N)NC(=O)[C@H](CO)NC(=O)CNC(=O)[C@H](CO)NC(=O)[C@H](CO)NC(=O)[C@H](CCC(=O)O)NC(=O)[C@@H]1CCCN1C(=O)[C@@H]1CCCN1C(=O)[C@@H]1CCCN1C(=O)[C@H](CO)NC(=O)[C@H](CC(C)C)NC(=O)[C@H](CO)NC(=O)[C@@H](NC(=O)CN)[C@@H](C)O)C(=O)N1CCC[C@H]1C(=O)N[C@@H](C)C(=O)N1CCC[C@H]1C(=O)N[C@@H](CCC(N)=O)C(=O)NCC(=O)N[C@@H](C)C(=O)N[C@H](C(=O)N[C@@H](CC(C)C)C(=O)N[C@H](C(=O)N[C@@H](CCC(N)=O)C(=O)N[C@@H](CCCNC(=N)N)C(=O)N[C@@H](CCC(=O)O)C(=O)N[C@@H](CCCCN)C(=O)N[C@@H](CC(=O)O)C(=O)N[C@@H](CC(C)C)C(=O)N1CCC[C@H]1C(=O)N[C@@H](CC(N)=O)C(=O)N[C@@H](Cc1ccc(O)cc1)C(=O)N[C@@H](CC(N)=O)C(=O)N[C@@H](Cc1c[nH]c2ccccc12)C(=O)N[C@@H](CC(N)=O)C(=O)N[C@@H](CO)C(=O)N[C@@H](Cc1ccccc1)C(=O)NCC(=O)N[C@@H](CC(C)C)C(=O)N[C@@H](CCCNC(=N)N)C(=O)N[C@@H](Cc1ccccc1)C(N)=O)C(C)C)C(C)C
Emax (KiSS-1 receptor (KISS1R, Homo sapiens, UniProt Q969F8, Y302A); inositol phosphate, agonist; HEK293): 94.9%

CC(C)NCC(O)COc1cccc2ccccc12 (stereo not shown)
inhibition (KCNA1; ion current, inhibitor, patch clamp; 10 µM): 20.2%

C=CC(=O)N1CCC(COCC(=O)N2CCN(c3nc(-c4cnc(N)nc4C(F)F)nc(N4CCOC[C@@H]4C)n3)CC2)CC1
remaining binding (Serine/threonine-protein kinase SBK1 (SBK1, Homo sapiens, UniProt Q52WX2); binding, competition with immobilised ligand; 1 µM): 100%

O=C1NC(=O)C(c2ccccc2)(c2ccccc2)N1
inhibition (KCNA1; ion current, inhibitor, patch clamp; 10 µM): 13.2%

Cc1cc(NC(=O)c2cccc(NC(=O)/C=C/CN(C)C)c2)ccc1Nc1nccc(-c2cccnc2)n1
remaining binding (INSR; binding, competition with immobilised ligand; 1 µM): 81%
